Converted amounts (≈) assume the structure as drawn.
Experiments:
Format in all cases: functional
Staphylococcus aureus [1] = assay: In vitro antibacterial activity against gram-positive Staphylococcus aureus 1775
Summary of the method: (§1)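 Agar dilution MIC determination following the National Committee for Clinical Laboratory Standards recommendations.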

Streptococcus pyogenes = assay: In vitro antibacterial activity against gram positive Streptococcus pyogenes 930; summary of the method: as §1
Staphylococcus aureus [2] = assay: In vitro antibacterial activity against gram-positive Staphylococcus aureus NCTC 10649M; summary of the method: as §1
Burkholderia cepacia = assay: In vitro antibacterial activity against gram negative Pseudomonas cepacia 2961; summary of the method: as §1
Pseudomonas aeruginosa [3] = assay: In vitro antibacterial activity against Gram-negative Pseudomonas aeruginosa 5007; summary of the method: as §1
Escherichia coli = assay: In vitro antibacterial activity against gram negative Escherichia coli KNK 437; summary of the method: as §1
Pseudomonas aeruginosa [4] = assay: In vitro antibacterial activity against gram negative P. aeruginosa DPHP 5263; summary of the method: as §1
Enterococcus faecium = assay: In vitro antibacterial activity against gram-positive Enterococcus faecium ATCC 8043; summary of the method: as §1
[5] = Staphylococcus aureus, read-out: MIC
[6] = Streptococcus pyogenes, read-out: MIC
[7] = Staphylococcus aureus, NCTC 10649, read-out: MIC
[8] = Burkholderia cepacia, read-out: MIC
[9] = Pseudomonas aeruginosa, read-out: MIC
[10] = Escherichia coli, read-out: MIC
[11] = Pseudomonas aeruginosa, DPHP 5263, read-out: MIC
[12] = Enterococcus faecium, ATCC 8043, read-out: MIC

MIC (Staphylococcus aureus [1]; [5]) [µg/mL]	MIC (Streptococcus pyogenes; [6]) [µg/mL]	MIC (Staphylococcus aureus [2]; [7]) [µg/mL]	MIC (Burkholderia cepacia; [8]) [µg/mL]	MIC (Pseudomonas aeruginosa [3]; [9]) [µg/mL]	MIC (Escherichia coli; [10]) [µg/mL]	MIC (Pseudomonas aeruginosa [4]; [11]) [µg/mL]	MIC (Enterococcus faecium; [12]) [µg/mL]	MIC (Staphylococcus aureus [1]) [µg/mL]	MIC (Streptococcus pyogenes) [µg/mL]	MIC (Staphylococcus aureus [2]) [µg/mL]	MIC (Escherichia coli) [µg/mL]	MIC (Pseudomonas aeruginosa [4]) [µg/mL]	MIC (Enterococcus faecium) [µg/mL]	MIC (Burkholderia cepacia) [µg/mL]	MIC (Pseudomonas aeruginosa [3]) [µg/mL]	Structure (SMILES)
3.1 (≈ 8.98 µM)	0.39 (≈ 1.13 µM)	0.02 (≈ 0.0579 µM)	1.56 (≈ 4.52 µM)	3.1 (≈ 8.98 µM)	3.1 (≈ 8.98 µM)	> 100	0.39 (≈ 1.13 µM)									Cc1c(N2CCCN2C)c(F)cn2c(=O)c(C(=O)O)cc(C3CC3)c12
0.78 (≈ 2.17 µM)	0.1 (≈ 0.278 µM)	0.05 (≈ 0.139 µM)	0.78 (≈ 2.17 µM)	0.39 (≈ 1.09 µM)	0.1 (≈ 0.278 µM)	3.1 (≈ 8.63 µM)	0.2 (≈ 0.556 µM)									Cc1c(N2C[C@H](C)[C@@H](N)C2)c(F)cn2c(=O)c(C(=O)O)cc(C3CC3)c12
6.2 (≈ 16.1 µM)	0.05 (≈ 0.13 µM)	0.05 (≈ 0.13 µM)	0.39 (≈ 1.01 µM)	0.39 (≈ 1.01 µM)	0.2 (≈ 0.519 µM)	6.2 (≈ 16.1 µM)	0.2 (≈ 0.519 µM)									Cc1c(N2C[C@H]3CCNC[C@@H]3C2)c(F)cn2c(=O)c(C(=O)O)cc(C3CC3)c12
0.39 (≈ 0.912 µM)	0.1 (≈ 0.234 µM)	0.02 (≈ 0.0468 µM)	6.2 (≈ 14.5 µM)	1.56 (≈ 3.65 µM)	0.39 (≈ 0.912 µM)	25 (≈ 58.5 µM)	0.2 (≈ 0.468 µM)									Cc1c(N2CCC(CN)(C(F)(F)F)C2)c(F)cn2c(=O)c(C(=O)O)cc(C3CC3)c12 (centres undefined)
1.56 (≈ 3.91 µM)	0.2 (≈ 0.501 µM)	0.05 (≈ 0.125 µM)	1.56 (≈ 3.91 µM)	1.56 (≈ 3.91 µM)	0.78 (≈ 1.95 µM)	25 (≈ 62.6 µM)	0.2 (≈ 0.501 µM)									Cc1c(N2C[C@@H]3CCCC[C@]3(N)C2)c(F)cn2c(=O)c(C(=O)O)cc(C3CC3)c12
1.56 (≈ 4.52 µM)		0.02 (≈ 0.0579 µM)	0.78 (≈ 2.26 µM)		0.05 (≈ 0.145 µM)		0.05 (≈ 0.145 µM)									Cc1c(N2CC[C@@H](N)C2)c(F)cn2c(=O)c(C(=O)O)cc(C3CC3)c12
0.78 (≈ 2.02 µM)	0.05 (≈ 0.13 µM)		0.78 (≈ 2.02 µM)	0.78 (≈ 2.02 µM)	0.1 (≈ 0.259 µM)	6.2 (≈ 16.1 µM)	0.1 (≈ 0.259 µM)			0.01 (≈ 0.0259 µM)						Cc1c(N2C[C@@H](N)[C@H](C3CC3)C2)c(F)cn2c(=O)c(C(=O)O)cc(C3CC3)c12 (stereo in doubt; 3t)
0.78 (≈ 2.02 µM)	0.05 (≈ 0.13 µM)	0.02 (≈ 0.0519 µM)	1.56 (≈ 4.05 µM)	0.39 (≈ 1.01 µM)	0.1 (≈ 0.259 µM)		0.1 (≈ 0.259 µM)									Cc1c(N2C[C@@H]3CCCN[C@@H]3C2)c(F)cn2c(=O)c(C(=O)O)cc(C3CC3)c12
0.2 (≈ 0.577 µM)		0.005 (≈ 0.0144 µM)	0.1 (≈ 0.289 µM)		0.2 (≈ 0.577 µM)		0.05 (≈ 0.144 µM)									Cc1c(N2CCC(O)C2)c(F)cn2c(=O)c(C(=O)O)cc(C3CC3)c12 (centres undefined)
0.78 (≈ 1.82 µM)	0.39 (≈ 0.912 µM)	0.02 (≈ 0.0468 µM)	3.1 (≈ 7.25 µM)	3.1 (≈ 7.25 µM)	1.56 (≈ 3.65 µM)	> 100	0.39 (≈ 0.912 µM)									Cc1c(N2CC[C@H](NCC(F)(F)F)C2)c(F)cn2c(=O)c(C(=O)O)cc(C3CC3)c12
								1.56 (≈ 4.18 µM)	0.1 (≈ 0.268 µM)	0.05 (≈ 0.134 µM)	0.2 (≈ 0.536 µM)		0.2 (≈ 0.536 µM)	1.56 (≈ 4.18 µM)	0.78 (≈ 2.09 µM)	Cc1c(N2CC[C@H](C)[C@H](N)C2)c(F)cn2c(=O)c(C(=O)O)cc(C3CC3)c12 (stereo in doubt)
6.2 (≈ 16.1 µM)		0.05 (≈ 0.13 µM)	3.1 (≈ 8.04 µM)	0.78 (≈ 2.02 µM)	0.39 (≈ 1.01 µM)	6.2 (≈ 16.1 µM)	0.2 (≈ 0.519 µM)									Cc1c(N2CC[C@@H]3CCNC[C@@H]32)c(F)cn2c(=O)c(C(=O)O)cc(C3CC3)c12

More lines, now with the values behind:

Structure (SMILES)	MIC (Staphylococcus aureus [1]; [5]) [µg/mL]	MIC (Streptococcus pyogenes; [6]) [µg/mL]	MIC (Staphylococcus aureus [2]; [7]) [µg/mL]	MIC (Burkholderia cepacia; [8]) [µg/mL]	MIC (Pseudomonas aeruginosa [3]; [9]) [µg/mL]	MIC (Escherichia coli; [10]) [µg/mL]	MIC (Pseudomonas aeruginosa [4]; [11]) [µg/mL]	MIC (Enterococcus faecium; [12]) [µg/mL]	MIC (Staphylococcus aureus [1]) [µg/mL]	MIC (Streptococcus pyogenes) [µg/mL]	MIC (Staphylococcus aureus [2]) [µg/mL]	MIC (Escherichia coli) [µg/mL]	MIC (Pseudomonas aeruginosa [4]) [µg/mL]	MIC (Enterococcus faecium) [µg/mL]	MIC (Burkholderia cepacia) [µg/mL]	MIC (Pseudomonas aeruginosa [3]) [µg/mL]
Cc1c(N2CCCC(N)C2)c(F)cn2c(=O)c(C(=O)O)cc(C3CC3)c12 (centres undefined)	0.39 (≈ 1.09 µM)	0.02 (≈ 0.0556 µM)	0.01 (≈ 0.0278 µM)	0.78 (≈ 2.17 µM)	0.2 (≈ 0.556 µM)	0.1 (≈ 0.278 µM)	3.1 (≈ 8.63 µM)	0.05 (≈ 0.139 µM)								
Cc1c(N2C[C@@H](N)[C@@H](C3CC3)C2)c(F)cn2c(=O)c(C(=O)O)cc(C3CC3)c12 (stereo in doubt)									0.39 (≈ 1.01 µM)	0.02 (≈ 0.0519 µM)	0.005 (≈ 0.013 µM)	0.1 (≈ 0.259 µM)	12.5 (≈ 32.4 µM)	0.05 (≈ 0.13 µM)		
Cc1c(N2CCC(CNCCF)C2)c(F)cn2c(=O)c(C(=O)O)cc(C3CC3)c12 (centres undefined)	0.1 (≈ 0.247 µM)	0.002 (≈ 0.00493 µM)	0.002 (≈ 0.00493 µM)	3.1 (≈ 7.65 µM)	0.78 (≈ 1.92 µM)	0.2 (≈ 0.493 µM)	12.5 (≈ 30.8 µM)	0.02 (≈ 0.0493 µM)								
Cc1c(N2CCC(N(C)C3CC3)C2)c(F)cn2c(=O)c(C(=O)O)cc(C3CC3)c12 (centres undefined)	1.56 (≈ 3.91 µM)	0.2 (≈ 0.501 µM)	0.05 (≈ 0.125 µM)	3.1 (≈ 7.76 µM)	0.78 (≈ 1.95 µM)	0.39 (≈ 0.976 µM)	100 (≈ 250 µM)	0.2 (≈ 0.501 µM)								
CN[C@H]1CCN(c2c(F)cn3c(=O)c(C(=O)O)cc(C4CC4)c3c2C)C1	1.56 (≈ 4.34 µM)	0.05 (≈ 0.139 µM)	0.02 (≈ 0.0556 µM)	1.56 (≈ 4.34 µM)	0.2 (≈ 0.556 µM)	0.05 (≈ 0.139 µM)		0.1 (≈ 0.278 µM)								
Cc1c(N2CC[C@@H](C)[C@@H](N)C2)c(F)cn2c(=O)c(C(=O)O)cc(C3CC3)c12	3.1 (≈ 8.3 µM)	0.39 (≈ 1.04 µM)	0.1 (≈ 0.268 µM)	6.2 (≈ 16.6 µM)	1.56 (≈ 4.18 µM)	0.78 (≈ 2.09 µM)	12.5 (≈ 33.5 µM)	0.39 (≈ 1.04 µM)								
Cc1c(N2C[C@H](N)[C@H](C3CC3)C2)c(F)cn2c(=O)c(C(=O)O)cc(C3CC3)c12	0.78 (≈ 2.02 µM)	0.1 (≈ 0.259 µM)	0.02 (≈ 0.0519 µM)	1.56 (≈ 4.05 µM)	0.39 (≈ 1.01 µM)	0.2 (≈ 0.519 µM)	12.5 (≈ 32.4 µM)	0.1 (≈ 0.259 µM)								
Cc1c(N2C[C@@H]3COC[C@]3(CN)C2)c(F)cn2c(=O)c(C(=O)O)cc(C3CC3)c12	3.1 (≈ 7.72 µM)	0.02 (≈ 0.0498 µM)	0.01 (≈ 0.0249 µM)	6.2 (≈ 15.4 µM)	6.2 (≈ 15.4 µM)	0.1 (≈ 0.249 µM)	6.2 (≈ 15.4 µM)	0.05 (≈ 0.125 µM)								
CN[C@H]1CN(c2c(F)cn3c(=O)c(C(=O)O)cc(C4CC4)c3c2C)C[C@@H]1C	0.78 (≈ 2.09 µM)	0.1 (≈ 0.268 µM)	0.05 (≈ 0.134 µM)	0.78 (≈ 2.09 µM)	3.1 (≈ 8.3 µM)	0.2 (≈ 0.536 µM)	12.5 (≈ 33.5 µM)	0.2 (≈ 0.536 µM)								
Cc1c(N2C[C@@H]3OCC[C@]3(CN)C2)c(F)cn2c(=O)c(C(=O)O)cc(C3CC3)c12	0.78 (≈ 1.94 µM)		0.005 (≈ 0.0125 µM)	3.1 (≈ 7.72 µM)	0.39 (≈ 0.972 µM)	0.2 (≈ 0.498 µM)	6.2 (≈ 15.4 µM)	0.05 (≈ 0.125 µM)								
Cc1c(N2CC[C@@H]3CNC[C@@H]32)c(F)cn2c(=O)c(C(=O)O)cc(C3CC3)c12	6.2 (≈ 16.7 µM)		0.05 (≈ 0.135 µM)	3.1 (≈ 8.35 µM)		0.2 (≈ 0.538 µM)		0.1 (≈ 0.269 µM)								
Cc1c(N2CCCCC2)c(F)cn2c(=O)c(C(=O)O)cc(C3CC3)c12	0.78 (≈ 2.26 µM)	0.2 (≈ 0.581 µM)	0.05 (≈ 0.145 µM)	3.1 (≈ 9 µM)	3.1 (≈ 9 µM)	3.1 (≈ 9 µM)	> 100	0.39 (≈ 1.13 µM)								
Cc1c(N2CCC(CN)C2)c(F)cn2c(=O)c(C(=O)O)cc(C3CC3)c12 (centres undefined)	0.39 (≈ 1.09 µM)		0.002 (≈ 0.00556 µM)	0.39 (≈ 1.09 µM)		0.05 (≈ 0.139 µM)		0.01 (≈ 0.0278 µM)								
CN[C@@H]1CN(c2c(F)cn3c(=O)c(C(=O)O)cc(C4CC4)c3c2C)C[C@H]1C (stereo in doubt)			0.01 (≈ 0.0268 µM)	0.78 (≈ 2.09 µM)	0.2 (≈ 0.536 µM)			0.1 (≈ 0.268 µM)	0.39 (≈ 1.04 µM)	0.02 (≈ 0.0536 µM)		0.05 (≈ 0.134 µM)	3.1 (≈ 8.3 µM)			
